This is an account of results in ChEMBL document CHEMBL5032493, “Synthesis and Evaluation of PPARδ Agonists That Promote Osteogenesis in a Human Mesenchymal Stem Cell Culture and in a Mouse Model of Human Osteoporosis” (J Med Chem, 2021).

Data set [1] deals with Mesenchymal stem cells. In words: Induction of osteogenesis differentiation in human Mesenchymal stem cells at 1 uM incubated for 21 days by Alizarin Red S staining-based microscopic analysis. Conditions: time 21.0 day. It is filed as functional, cell-based.
Data set [2] has as its system Mesenchymal stem cells. In words: Induction of adipogenesis differentiation in human Mesenchymal stem cells at 1 uM incubated for 21 days by […] staining-based microscopic analysis. It is filed as functional, cell-based. Conditions: time 21.0 day.
The test system of data set [3] is Mesenchymal stem cells. In words: Induction of adipogenesis differentiation in human Mesenchymal stem cells at 10 uM incubated for 21 days by […] staining-based microscopic analysis. Conditions: time 21.0 day. The format is functional, cell-based.
In data set [4] the test system is Mesenchymal stem cells. Briefly: Induction of adipogenesis differentiation in human Mesenchymal stem cells at 20 uM incubated for 21 days by […] staining-based microscopic analysis. Conditions: time 21.0 day. It is filed as functional, cell-based.
Data set [5] concerns Mesenchymal stem cells. Briefly: Induction of osteogenesis differentiation in human Mesenchymal stem cells at 10 uM incubated for 21 days by Alizarin Red S staining-based microscopic analysis. The format is functional, cell-based. Conditions: time 21.0 day.
Data set [6] relates to Mesenchymal stem cells. In words: Induction of osteogenesis differentiation in human Mesenchymal stem cells at 20 uM incubated for 21 days by Alizarin Red S staining-based microscopic analysis. The format is functional, cell-based. Conditions: time 21.0 day.
Data set [7] has as its target T1, Peroxisome proliferator-activated receptor alpha (Homo sapiens, UniProt Q07869).
T1 sequence (Q07869 whole entry): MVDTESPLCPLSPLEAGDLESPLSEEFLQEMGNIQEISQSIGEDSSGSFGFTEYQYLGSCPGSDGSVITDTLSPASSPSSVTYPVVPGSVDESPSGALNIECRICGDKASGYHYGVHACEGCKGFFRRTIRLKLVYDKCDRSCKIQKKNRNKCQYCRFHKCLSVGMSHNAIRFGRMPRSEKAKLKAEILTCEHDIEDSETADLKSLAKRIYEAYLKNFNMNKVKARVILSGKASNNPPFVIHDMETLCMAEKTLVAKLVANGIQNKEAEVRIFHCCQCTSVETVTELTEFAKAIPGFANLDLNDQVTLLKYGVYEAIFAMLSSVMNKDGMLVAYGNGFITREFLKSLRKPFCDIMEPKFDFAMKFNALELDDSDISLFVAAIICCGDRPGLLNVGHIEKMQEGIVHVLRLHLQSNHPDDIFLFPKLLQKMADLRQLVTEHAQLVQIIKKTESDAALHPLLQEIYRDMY
Briefly: Agonist activity at human PPARalpha transfected in COS-7 cells assessed luciferase activity measured after 24 hrs by cell based luciferase transactivation assay. Conditions: read-out: EC50. The method in brief:
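Transient transfection of COS-7 cells with human PPARα, PPARγ or PPARδ plus luciferase reporter; constitutive Renilla luciferase also read. Three or more independent experiments in triplicate (N ≥ 9).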

Data set [8] has as its target T2, Peroxisome proliferator-activated receptor delta (Homo sapiens, UniProt Q03181).
T2 sequence (Q03181 whole entry): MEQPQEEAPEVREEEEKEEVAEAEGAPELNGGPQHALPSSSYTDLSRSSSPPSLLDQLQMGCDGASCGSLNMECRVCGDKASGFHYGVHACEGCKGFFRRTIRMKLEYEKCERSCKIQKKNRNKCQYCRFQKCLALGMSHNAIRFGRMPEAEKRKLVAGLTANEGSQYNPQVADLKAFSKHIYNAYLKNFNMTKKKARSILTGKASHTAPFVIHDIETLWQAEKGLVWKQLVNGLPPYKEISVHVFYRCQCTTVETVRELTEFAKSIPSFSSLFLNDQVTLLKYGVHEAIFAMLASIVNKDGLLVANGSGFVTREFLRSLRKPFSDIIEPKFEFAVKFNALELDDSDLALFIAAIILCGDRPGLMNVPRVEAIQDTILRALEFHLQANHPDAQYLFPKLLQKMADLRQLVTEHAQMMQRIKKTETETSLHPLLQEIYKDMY
Briefly: Agonist activity at human PPARdelta transfected in COS-7 cells assessed luciferase activity measured after 24 hrs by cell based luciferase transactivation assay.

Data set [9] deals with T3, Peroxisome proliferator-activated receptor gamma (Homo sapiens, UniProt P37231).
T3 sequence (P37231 whole entry): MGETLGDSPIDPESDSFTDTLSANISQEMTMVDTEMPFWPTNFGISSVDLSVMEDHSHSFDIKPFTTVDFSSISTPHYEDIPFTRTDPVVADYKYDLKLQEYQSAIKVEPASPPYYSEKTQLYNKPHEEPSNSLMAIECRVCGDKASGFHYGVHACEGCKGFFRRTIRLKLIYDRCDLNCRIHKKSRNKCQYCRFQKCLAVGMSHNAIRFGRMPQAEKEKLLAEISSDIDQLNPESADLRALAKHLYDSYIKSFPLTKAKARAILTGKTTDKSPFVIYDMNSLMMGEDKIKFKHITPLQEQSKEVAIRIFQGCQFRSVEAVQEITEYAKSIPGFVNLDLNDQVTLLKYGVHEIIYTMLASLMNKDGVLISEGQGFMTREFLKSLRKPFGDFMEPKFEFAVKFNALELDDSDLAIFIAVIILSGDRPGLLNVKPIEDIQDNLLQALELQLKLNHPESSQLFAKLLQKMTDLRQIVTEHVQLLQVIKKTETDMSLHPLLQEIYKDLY
Briefly: Agonist activity at human PPARgamma transfected in COS-7 cells assessed luciferase activity measured after 24 hrs by cell based luciferase transactivation assay.

Data set [10] concerns the target T4, Peroxisome proliferator-activated receptor alpha (Homo sapiens) (UniProt Q07869).
T4 sequence (whole entry): T1 sequence (Q07869 whole entry)
Briefly: Agonist activity at human PPARalpha transfected in COS-7 cells assessed maximum luciferase activity measured after 24 hrs by cell based luciferase transactivation assay relative to gemfibrozil. Conditions: filed as agonist. The essentials:
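Transient transfection of COS-7 cells with human PPARα, PPARγ or PPARδ plus luciferase reporter; constitutive Renilla luciferase also read. […] Three or more independent experiments in triplicate (N ≥ 9).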

Data set [11] relates to Mus musculus. In words: Antiosteoporotic activity against OVX-induced bone loss C57BL/6 mouse model assessed as increase in trabecular bone density at 10 mg/kg, po for 6 weeks by microcomputed tomography method relative to sham treated control. The format is functional, organism-based. The essentials:
(§1)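 Female C57BL/6 mice ovariectomized at 12 weeks of age; sham-operated group kept ovaries intact. After recovery, daily oral gavage of compound or vehicle for 6 weeks, sacrifice at 22 weeks of age. Distal femur trabecular structure analysed by micro-computed tomography, including bone volume/total volume, compared with sham mice; GW0742 as positive control.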

Data set [12] has as its system Mus musculus. In words: Antiosteoporotic activity against OVX-induced bone loss C57BL/6 mouse model assessed as increase in ratio of bone volume to total volume at 10 mg/kg, po for 6 weeks by microcomputed tomography method relative to sham treated control. It is filed as functional, organism-based. The method in brief:
as §1

Data set [13] in a line: Glutathione reactivity at pH 7.4 assessed as compound remaining measured after 24 hrs by LC-MS/MS method. The format is physicochemical. Conditions: pH 7.4, 24 h. The essentials:
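Substrate incubated in triplicate with 10-fold excess glutathione in pH 7.4 phosphate buffer containing 50% methanol at 25 °C for up to 24 h. Substrate loss followed at several time points by LC-MS/MS, which also confirmed the structure of glutathione conjugates.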

Data set [14] in a line: Toxicity in OVX-induced bone loss C57BL/6 mouse model assessed as change in body weight at 10 mg/kg, po for 6 weeks. The format is organism-based. Conditions: in vivo, 1008 h. The method in brief: (§2)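 OVX C57BL/6 females (surgery at 12 weeks, sham controls) dosed daily by oral gavage for 6 weeks. Gross toxicity monitored during dosing as weight, behaviour, eating and other habits versus controls.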

The nature of data set [15]: Toxicity in OVX-induced bone loss C57BL/6 mouse model assessed as change in behaviour at 10 mg/kg, po for 6 weeks. Conditions: in vivo, 1008 h. It is filed as organism-based. The method in brief:
as §2

The nature of data set [16]: Toxicity in OVX-induced bone loss C57BL/6 mouse model assessed as change in eating at 10 mg/kg, po for 6 weeks. The format is organism-based. Conditions: in vivo, 1008 h. The method in brief: as §2
The subject of data set [17] is Mus musculus. Briefly: Antiosteoporotic activity against OVX-induced bone loss C57BL/6 mouse model assessed as increase in microarchitectures at 10 mg/kg, po for 6 weeks by microcomputed tomography method relative to sham treated control. It is filed as functional, organism-based. The method in brief:
as §1

Data set [18] has as its system Mesenchymal stem cells. In words: Cytotoxicity against human Mesenchymal stem cells expressing human PPARdelta assessed as morphological changes at 50 uM by microscopy analysis. It is filed as cell-based.
Data set [19] deals with COS-7 (Chlorocebus aethiops). Briefly: Cytotoxicity against COS-7 cells expressing human PPARdelta assessed as morphological changes at lower concentration by microscopy analysis. Conditions: monkey.
Data set [20] is described as follows: Cytotoxicity against human HEK293T/17 cells assessed as reduction in cell viability at 10 to 100 uM measured after 72 hrs by MTT assay. Conditions: hek293t/17, 72 h, dose 10-100 µM. The format is cell-based. The method in brief: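 HEK 293T/17 cultures exposed to agent for 24 h or 72 h; viability by MTT. Controls: H2O2 (toxic positive), plain medium, vehicle at 0.1% DMSO corresponding to the 100 μM dose; doses by serial dilution in medium. Quadruplicate (N = 4), mean with SD; two-tailed P versus 0 μM. Viability <70% taken as relevant to human toxicity.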

Data set [21] has as its system L929. In words: Cytotoxicity against mouse L929 cells assessed as reduction in cell viability at 100 uM. It is filed as cell-based. Conditions: l929, 100 µM.
The subject of data set [22] is L929. In words: Cytotoxicity against mouse L929 cells assessed as reduction in cell viability at 1 to 100 uM measured after 72 hrs. Conditions: l929, 72 h, dose 1-100 µM. The format is cell-based.
Data set [23] concerns PPARdelta (human, expressed in COS-7 cells). Briefly: Cell toxicity index, ratio of CT50 to EC50 for agonist activity at human PPARdelta expressed in COS-7 cells. Conditions: monkey.

Structures are written as SMILES. The source made the active and inactive calls. No cut-off for these calls is given here.

As to `Cc1nc(-c2ccc(C(F)(F)F)c(F)c2)sc1COc1ccc(/C=C/C(=O)O)cc1`, the result in data set [1], in [3], in [5], in [6], in data set [11] and in data set [12] was Active. In addition, the outcome in data set [2] and in data set [4] was inactive. Also, the values for the EC50 in data set [7], in data set [8] and in data set [9] (read-out: EC50) were 51300 nM, 95.9 nM and 13200 nM, respectively. The compound also registered an Emax in [10] of 346%. Moreover, the Stability entry in [13] was “Stable”. Besides, the Activity entry in [14], in data set [15] and in data set [16] was “Toxic” in each case.
On to `Cc1nc(-c2ccc(C(F)(F)F)cc2)sc1CN(C)c1ccc(/C=C/C(=O)O)cc1`, for which the result in data set [1], in data set [3], in data set [4], in data set [5], in data set [6] and in data set [11] was Active. Besides, the outcome in data set [12] and in data set [17] was Active. Moreover, the result in [2] was inactive. The EC50 amounted to 947 nM in data set [7], 199 nM in data set [8] and 24700 nM in [9] (read-out: EC50). The compound further returned an Emax in data set [10] of 44%. Besides, the Stability entry in data set [13] is on record as “Stable”. The Activity result in data set [18] is recorded as “Toxic”; in [14], “Toxic”; in [15], “Toxic”; in data set [16] it was “Toxic”; in data set [19] it was “Non-Toxic”.
For the compound `Cc1nc(-c2ccc(C(F)(F)F)cc2)sc1CNc1ccc(/C=C/C(=O)O)cc1`, the outcome in [1], in data set [3], in [4], in data set [5] and in data set [6] was Active. In addition, in data set [2], the outcome was inactive. Besides, the EC50 in data set [7] is 6010 nM; in data set [8], 1220 nM. In addition, the Emax in [10] amounted to 377%.
In the case of `Cc1nc(-c2ccc(C(F)(F)F)cc2)sc1CSc1ccc(/C=C/C(=O)O)cc1`, the outcome in data set [1] and in data set [5] was Active. For the same compound, the outcome in data set [2] and in data set [3] was inactive. The values for the EC50 in [7], in data set [8] and in data set [9] (read-out: EC50) were 17700 nM, 535 nM and 17000 nM, respectively. The same compound displayed an Emax in data set [10] of 338%.
In the case of `Cc1nc(-c2ccc(C(F)(F)F)c(F)c2)sc1CSc1ccc(/C=C/C(=O)O)cc1`, the outcome in data set [1], in data set [5], in data set [6], in [12] and in [17] was Active. The result in [2], in data set [3] and in data set [4] was inactive. Besides, the EC50 turned out to be 915 nM in [7], 134 nM in [8] and 1300 nM in [9] (read-out: EC50). Moreover, in data set [10], the Emax came to 163%. In data set [13], the Stability result is reported as “Stable”. Moreover, the Activity entry in [20], in data set [21], in data set [22], in data set [14], in data set [15] and in [16] was “Toxic” throughout. Also, in data set [23], the selectivity ratio turned out to be 1350.
For `Cc1nc(-c2ccc(C(F)(F)F)cc2)sc1COc1ccc(/C=C/C(=O)O)cc1`, the outcome in data set [1] and in [2] was Active. The EC50 was 2230 nM in [7], 274 nM in [8] and “Not Active” in data set [9] (cos-7). For the same compound, in data set [10], the Emax was 135%. For the same compound, the Activity result is “Toxic” in data set [18] and “Non-Toxic” in [19].
